Results on two compounds are retold here after PMC3880617 (Journal of medicinal chemistry, 2013).

Data set [1] in a line: Stability in solution by 31P{1H} NMR in deuterated solvents. The class given is physicochemical.
The subject of data set [2] is plasmid (pBR322) DNA. Description: Electrophoresis mobility shift assay with plasmid DNA. In kind it is binding. The note with it: metal/DNAbp ratios 0.25-2.0; 37 °C, 20 h. In outline:
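Supercoiled pBR322 (20 μg/mL) in 5 mM Tris/HCl, 50 mM NaClO4, pH 7.39, incubated with test compound at […] metal complex:DNAbp ratios for 20 h at 37 °C in the dark. Untreated DNA and cisplatin-DNA were the controls. Samples were run on 1% agarose in TAE for 1.5 h at 80 V and stained with GelRed for 30 min. Read-out: ratio at which the two plasmid forms coalesce.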

Data set [3] has as its system human ovarian cancer A2780 cell line. The note with it: read-out: IC50 A2780; cisplatin dissolved in H2O; ref [18]; cited from earlier work.
In data set [4] the test system is A2780cisR (cisplatin resistant variant of A2780). The note with it: read-out: IC50 A2780cisR; cisplatin dissolved in H2O; ref [18]; cited from earlier work.
For data set [5], the system named is human breast cancer cell line MCF7. Conditions: read-out: IC50 MCF7; cisplatin dissolved in H2O; ref [18]; cited from earlier work.
Data set [6] deals with non-tumorigenic human embryonic kidney cells HEK293T. The note with it: read-out: IC50 HEK-293T; cisplatin dissolved in H2O; ref [18]; cited from earlier work.

Regarding “[{Cp-P(Ph2)=NH-Ph}2Fe](AuCl4)2 [compound 4]”, the “half-life in d6-DMSO solution” value in data set [1] was “weeks”.
As to `N.N.[Cl][Pt][Cl]` [cisplatin], in data set [2], the “effect on electrophoretic mobility of pBR322 plasmid forms” value was “decrease in mobility of the CCC form and an increase in mobility of the OC form”. In addition, the half-maximal inhibitory concentration (IC50) is 1.9 ± 0.6 µM in data set [3], 35 ± 7 µM in data set [4], 20 ± 3 µM in data set [5] and 11 ± 2.9 µM in data set [6].
